Measured values: ChEMBL document CHEMBL4359929, “Piperidine and piperazine inhibitors of fatty acid amide hydrolase targeting excitotoxic pathology” (Bioorg Med Chem, 2019)
Active and inactive are the calls of the source. The calls are words filed in the database; no cut-off is given here.

Key:
[1] = Ratio of IC50 for rat recombinant His/GST-tagged FAAH expressed in Escherichia coli cells to IC50 for human recombinant MBP-tagged FAAH expressed in Escherichia coli cells by fluorescence based assay
[2] = molecular target: T1, Fatty-acid amide hydrolase 1 (Homo sapiens, UniProt O00519); assay: Inhibition of human recombinant MBP-tagged FAAH expressed in Escherichia coli cells using AAMCA as substrate incubated for 15 mins followed by substrate addition and measured after every 20 mins for 4 hrs by fluorescence based assay
T1 sequence (O00519 whole entry): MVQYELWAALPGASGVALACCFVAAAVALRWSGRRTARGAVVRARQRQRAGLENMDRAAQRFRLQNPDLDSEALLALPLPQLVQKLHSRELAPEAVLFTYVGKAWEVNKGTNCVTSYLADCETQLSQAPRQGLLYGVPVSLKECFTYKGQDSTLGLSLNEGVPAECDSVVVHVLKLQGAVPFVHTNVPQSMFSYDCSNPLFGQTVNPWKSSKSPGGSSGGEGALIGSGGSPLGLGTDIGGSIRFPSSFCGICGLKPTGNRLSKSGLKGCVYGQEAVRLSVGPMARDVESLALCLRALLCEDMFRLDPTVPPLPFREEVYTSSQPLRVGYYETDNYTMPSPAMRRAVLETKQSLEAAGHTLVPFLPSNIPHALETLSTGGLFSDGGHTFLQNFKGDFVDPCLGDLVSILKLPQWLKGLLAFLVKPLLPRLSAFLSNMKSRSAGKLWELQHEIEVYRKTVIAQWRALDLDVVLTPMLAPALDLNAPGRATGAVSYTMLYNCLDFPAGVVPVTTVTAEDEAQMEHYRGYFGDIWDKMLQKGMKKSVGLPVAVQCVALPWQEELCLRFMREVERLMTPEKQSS
Outline: (§1)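 Fluorescent enzyme assay in throughput format. Human recombinant FAAH or purified rat FAAH used arachidonoyl 7-amino-4-methylcoumarin amide as substrate; human recombinant MGL was run by a similar fluorometric procedure.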

[3] = molecular target: T2, Fatty-acid amide hydrolase 1 (Rattus norvegicus, UniProt P97612); assay: Inhibition of rat recombinant His/GST-tagged FAAH expressed in Escherichia coli cells using AAMCA as substrate incubated for 15 mins followed by substrate addition and measured after every 20 mins for 4 hrs by fluorescence based assay; outline: as §1
T2 sequence (P97612 whole entry): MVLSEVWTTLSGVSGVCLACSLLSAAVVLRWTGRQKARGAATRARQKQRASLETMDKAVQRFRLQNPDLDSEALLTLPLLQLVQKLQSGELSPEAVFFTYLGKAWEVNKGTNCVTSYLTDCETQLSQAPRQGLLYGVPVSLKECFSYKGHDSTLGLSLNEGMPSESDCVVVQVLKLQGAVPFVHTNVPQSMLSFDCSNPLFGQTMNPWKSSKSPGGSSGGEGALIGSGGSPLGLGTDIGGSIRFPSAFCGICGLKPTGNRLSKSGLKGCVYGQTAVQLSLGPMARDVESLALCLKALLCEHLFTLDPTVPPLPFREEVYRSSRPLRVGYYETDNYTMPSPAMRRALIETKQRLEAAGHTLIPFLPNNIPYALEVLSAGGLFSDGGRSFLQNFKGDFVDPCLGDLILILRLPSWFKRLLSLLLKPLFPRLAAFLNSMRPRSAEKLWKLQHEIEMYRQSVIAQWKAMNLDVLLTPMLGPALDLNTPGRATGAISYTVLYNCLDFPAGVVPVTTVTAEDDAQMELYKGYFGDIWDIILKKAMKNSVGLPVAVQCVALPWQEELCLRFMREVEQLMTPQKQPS

Monoglyceride lipase = molecular target: T3, Monoglyceride lipase (Homo sapiens, UniProt Q99685); assay: Inhibition of human recombinant His-tagged MGL expressed in Escherichia coli BL21 DE3 cells using AHMMCE as substrate preincubated with enzyme for 15 mins followed by substrate addition and measured after every 15 mins for 3 hrs by fluorescence based assay; outline: as §1
T3 sequence (Q99685 whole entry): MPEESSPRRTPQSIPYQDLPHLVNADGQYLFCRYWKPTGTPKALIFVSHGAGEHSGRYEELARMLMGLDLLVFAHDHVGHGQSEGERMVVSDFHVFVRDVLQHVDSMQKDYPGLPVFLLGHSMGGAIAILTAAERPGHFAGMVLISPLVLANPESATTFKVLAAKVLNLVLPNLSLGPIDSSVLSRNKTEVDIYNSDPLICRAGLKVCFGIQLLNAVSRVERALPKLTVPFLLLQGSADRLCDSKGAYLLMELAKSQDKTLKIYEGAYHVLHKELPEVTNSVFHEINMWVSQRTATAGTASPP

[4] = Stability in human liver microsomes assessed as half life; assay type: ADME, Microsome
Outline: (§2)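 Stability assessed as half-life in human, rat and mouse plasma and gastric fluid, and in human, rat and mouse liver microsomal preparations.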

[5] = Stability in rat liver microsomes assessed as half life; assay type: ADME, Microsome; outline: as §2
[6] = Stability in mouse liver microsomes assessed as half life; assay type: ADME, Microsome; outline: as §2
[7] = Stability in human plasma assessed as half life; assay type: ADME, cell-free; outline: as §2
[8] = Stability in rat plasma assessed as half life; assay type: ADME, cell-free; outline: as §2
[9] = Stability in mouse plasma assessed as half life; assay type: ADME, cell-free; outline: as §2
[10] = Stability in human gastric fluid assessed as half life; assay type: ADME, tissue-based, Gastric juice; outline: as §2
[11] = Stability in rat gastric fluid assessed as half life; assay type: ADME, tissue-based, Gastric juice; outline: as §2
[12] = Stability in mouse gastric fluid assessed as half life; assay type: ADME, tissue-based, Gastric juice; outline: as §2
[13] = Drug concentration in plasma (unknown origin) at 2 mg/kg, iv measured after 15 mins; assay type: ADME, organism-based
Outline: (§3)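 Cassette pharmacokinetics: compounds given together at 2 mg/kg iv; brain and plasma levels (µg/mL) measured at 15 min.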

[14] = Drug concentration in brain (unknown origin) at 2 mg/kg, iv measured after 15 mins; assay type: ADME, organism-based; conditions: read-out: Ct; outline: as §3
Homo sapiens [15] = organism: Homo sapiens; assay: Selectivity ratio of IC50 for human recombinant His-tagged MGL expressed in Escherichia coli BL21 DE3 cells to IC50 for human recombinant MBP-tagged FAAH expressed in Escherichia coli cells by fluorescence based assay
Homo sapiens [16] = organism: Homo sapiens; assay: Selectivity ratio of IC50 for human full length ABHD6 expressed in Escherichia coli cells to IC50 for human recombinant MBP-tagged FAAH expressed in Escherichia coli cells by fluorescence based assay
[17] = molecular target: Cannabinoid receptor 1 (Rattus norvegicus) (UniProt P20272); assay: Displacement of [3H]CP55940 from CB1 receptor in rat brain by competition-equilibrium binding analysis; assay type: tissue-based
Outline: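 Rat brain membranes as CB1 source; competition-equilibrium binding against [3H]CP-55,940.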
Target sequence in this assay (P20272 whole entry): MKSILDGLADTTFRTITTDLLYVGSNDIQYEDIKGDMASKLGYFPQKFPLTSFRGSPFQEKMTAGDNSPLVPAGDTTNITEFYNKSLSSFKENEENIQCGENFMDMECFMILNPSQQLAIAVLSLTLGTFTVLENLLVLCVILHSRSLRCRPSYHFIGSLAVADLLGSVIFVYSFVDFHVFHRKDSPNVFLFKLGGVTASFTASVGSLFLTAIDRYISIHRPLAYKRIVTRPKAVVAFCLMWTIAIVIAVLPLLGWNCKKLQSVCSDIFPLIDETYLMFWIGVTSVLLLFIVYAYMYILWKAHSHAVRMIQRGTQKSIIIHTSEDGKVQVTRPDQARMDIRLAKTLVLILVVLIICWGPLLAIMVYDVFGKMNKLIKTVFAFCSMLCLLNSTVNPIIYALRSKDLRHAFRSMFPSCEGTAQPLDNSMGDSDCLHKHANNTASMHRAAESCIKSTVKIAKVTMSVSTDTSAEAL

[18] = molecular target: Cannabinoid receptor 2 (Mus musculus) (UniProt P47936); assay: Displacement of [3H]CP55940 from mouse CB2 receptor expressed in HEK293 cells by competition-equilibrium binding analysis; assay type: cell-based
Outline: (§4)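 HEK293 cell membranes expressing mouse or human CB2; competition-equilibrium binding against [3H]CP-55,940.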

[19] = molecular target: Cannabinoid receptor 2 (Homo sapiens) (UniProt P34972); assay: Displacement of [3H]CP55940 from human CB2 receptor expressed in HEK293 cells by competition-equilibrium binding analysis; assay type: cell-based; outline: as §4
[20] = Selectivity ratio of IC50 for human recombinant His-tagged MGL expressed in Escherichia coli BL21 DE3 cells to IC50 for rat recombinant His/GST-tagged FAAH expressed in Escherichia coli cells by fluorescence based assay
[21] = Selectivity ratio of IC50 for human full length ABHD6 expressed in Escherichia coli cells to IC50 for rat recombinant His/GST-tagged FAAH expressed in Escherichia coli cells by fluorescence based assay
[22] = molecular target: Cannabinoid receptor 1 (Rattus norvegicus) (UniProt P20272); assay: Displacement of [3H]CP55940 from CB1 receptor in rat brain by competition-equilibrium binding analysis
Target sequence in this assay (P20272 whole entry, looked up): as the sequence (P20272 whole entry) above

[23] = molecular target: T4, Fatty-acid amide hydrolase 1 (Homo sapiens) (UniProt O00519); assay: Inhibition of human recombinant MBP-tagged FAAH expressed in Escherichia coli cells at 1 uM using AAMCA as substrate incubated for 15 mins followed by substrate addition and measured after every 20 mins for 4 hrs by fluorescence based assay relative to control
T4 sequence (whole entry): T1 sequence (O00519 whole entry)
Outline: (§5)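 Fluorescent FAAH assay with arachidonoyl 7-amino-4-methylcoumarin amide as substrate; compound tested at a single concentration of 1 µM; percent inhibition reported.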

[24] = molecular target: T5, Fatty-acid amide hydrolase 1 (Rattus norvegicus) (UniProt P97612); assay: Inhibition of rat recombinant His/GST-tagged FAAH expressed in Escherichia coli cells at 1 uM using AAMCA as substrate incubated for 15 mins followed by substrate addition and measured after every 20 mins for 4 hrs by fluorescence based assay relative to control; outline: as §5
T5 sequence (whole entry): T2 sequence (P97612 whole entry)

[25] = molecular target: T6, Monoglyceride lipase (Homo sapiens) (UniProt Q99685); conditions: at 1 µM
T6 sequence (whole entry): T3 sequence (Q99685 whole entry)

[26] = molecular target: T5, Fatty-acid amide hydrolase 1 (Rattus norvegicus); assay: Inhibition of FAAH in rat brain at 10 uM incubated for 30 mins followed by incubation with FP-Rh probe for 45 mins by ABPP assay; assay type: tissue-based
Outline: (§6)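 Gel-based competitive ABPP on rat brain membrane homogenates (10 mg/mL protein). Compound at 1 and 10 μM or DMSO for 30 min at room temperature, then 10 μM rhodamine-tagged fluorophosphonate probe for 45 min at room temperature. FAAH was run with a reference FAAH inhibitor at 10 μM as positive control. Serine hydrolase labelling read by in-gel fluorescence.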

[27] = molecular target: T7, Monoglyceride lipase (Rattus norvegicus) (UniProt Q8R431); assay: Inhibition of MGL in rat brain at 10 uM incubated for 30 mins followed by incubation with FP-Rh probe for 45 mins by ABPP assay; assay type: tissue-based; outline: as §6
T7 sequence (whole entry): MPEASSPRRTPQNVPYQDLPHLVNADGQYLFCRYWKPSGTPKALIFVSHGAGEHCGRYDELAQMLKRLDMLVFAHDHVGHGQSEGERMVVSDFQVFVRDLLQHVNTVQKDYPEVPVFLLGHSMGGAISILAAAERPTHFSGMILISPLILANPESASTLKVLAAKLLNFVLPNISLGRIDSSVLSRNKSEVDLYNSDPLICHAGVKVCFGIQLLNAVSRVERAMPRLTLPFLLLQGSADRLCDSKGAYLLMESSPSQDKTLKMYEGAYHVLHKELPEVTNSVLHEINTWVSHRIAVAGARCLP

[28] = molecular target: T8, Monoacylglycerol lipase ABHD6 (Rattus norvegicus) (UniProt Q5XI64); assay: Inhibition of ABHD6 in rat brain at 10 uM incubated for 30 mins followed by incubation with FP-Rh probe for 45 mins by ABPP assay; assay type: tissue-based; outline: as §6
T8 sequence (whole entry): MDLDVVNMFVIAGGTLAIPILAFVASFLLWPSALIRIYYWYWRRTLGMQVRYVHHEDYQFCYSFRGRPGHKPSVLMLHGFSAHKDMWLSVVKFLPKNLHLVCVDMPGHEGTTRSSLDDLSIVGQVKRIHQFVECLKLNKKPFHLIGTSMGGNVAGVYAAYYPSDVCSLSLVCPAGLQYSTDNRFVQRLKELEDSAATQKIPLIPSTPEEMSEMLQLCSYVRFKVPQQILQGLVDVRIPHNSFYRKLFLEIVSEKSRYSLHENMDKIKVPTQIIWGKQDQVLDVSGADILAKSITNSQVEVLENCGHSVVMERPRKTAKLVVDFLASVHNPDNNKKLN

Cannabinoid receptor 2 (Homo sapiens), sequence (P34972 whole entry): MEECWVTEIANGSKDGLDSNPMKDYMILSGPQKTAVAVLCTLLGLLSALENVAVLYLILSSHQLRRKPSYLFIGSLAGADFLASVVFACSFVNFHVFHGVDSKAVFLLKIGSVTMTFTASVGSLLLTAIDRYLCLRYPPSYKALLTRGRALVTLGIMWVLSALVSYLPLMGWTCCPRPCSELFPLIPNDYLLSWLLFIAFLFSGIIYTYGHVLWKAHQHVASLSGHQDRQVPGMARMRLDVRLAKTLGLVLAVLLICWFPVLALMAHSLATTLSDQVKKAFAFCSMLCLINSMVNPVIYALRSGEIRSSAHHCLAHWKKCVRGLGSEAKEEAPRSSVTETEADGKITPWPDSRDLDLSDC
Cannabinoid receptor 2 (Mus musculus), sequence (P47936 whole entry): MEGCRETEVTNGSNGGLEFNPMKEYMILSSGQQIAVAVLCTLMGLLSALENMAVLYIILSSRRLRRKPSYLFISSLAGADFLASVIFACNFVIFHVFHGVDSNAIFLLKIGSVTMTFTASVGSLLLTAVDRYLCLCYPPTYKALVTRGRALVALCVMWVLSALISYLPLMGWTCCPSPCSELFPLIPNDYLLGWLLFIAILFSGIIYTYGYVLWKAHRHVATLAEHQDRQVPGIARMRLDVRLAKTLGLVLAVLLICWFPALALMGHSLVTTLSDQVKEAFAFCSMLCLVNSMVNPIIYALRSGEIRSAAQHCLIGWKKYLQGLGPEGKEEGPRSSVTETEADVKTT

SMILES	Ratio IC50 [1]	IC50 [2]	IC50 [3]	IC50 (Monoglyceride lipase)	half-life [4]	half-life [5]	half-life [6]	half-life [7]	half-life [8]	half-life [9]	half-life [10]	half-life [11]	half-life [12]	Ratio IC50 (Homo sapiens [15])	Ratio IC50 (Homo sapiens [16])	Activity [17]	Activity [18]	Activity [19]	Ratio IC50 [20]	Activity [22]	also measured
CN(C)c1ccc(C2CCN(C(=O)Oc3cccc(N4CCS(=O)(=O)CC4)c3)CC2)cc1	2 to 3	2.4 nM	6.9 nM	> 1000 nM	15 to 25 min	15 to 25 min	15 to 25 min	> 60 min	> 60 min	> 60 min	> 60 min	> 60 min	> 60 min	> 1000	> 1000	inactive	inactive	inactive	> 1000	inactive	concentration at 0.25 h [13]: 746 ng/mL; concentration at 0.25 h [14]: 1110 ng/mL; Ratio IC50 [21]: > 1000
O=C(Oc1cccc(N2CCS(=O)(=O)CC2)c1)N1CCC(c2ccc(N3CCCC3)cc2)CC1	2 to 3	3.5 nM	6.3 nM	> 1000 nM	15 to 25 min	15 to 25 min	15 to 25 min	> 60 min	> 60 min	> 60 min	> 60 min	> 60 min	> 60 min	> 1000	> 1000	inactive	inactive	inactive	> 1000	inactive	Ratio IC50 [21]: > 1000
O=C(Nc1cccc(N2CCS(=O)(=O)CC2)c1)N1CCN(c2ccccc2)CC1																inactive	inactive	inactive		inactive	inhibition [23]: inactive; inhibition [24]: inactive; inhibition [25]: inactive
O=C(Nc1cccc(N2CCS(=O)(=O)CC2)c1)N1CCC(c2ccccc2)CC1																inactive	inactive	inactive		inactive	inhibition [23]: inactive; inhibition [24]: inactive; inhibition [25]: inactive
O=C(Nc1cccnn1)N1CCC(=Cc2cccc(Oc3ccc(C(F)(F)F)cn3)c2)CC1																					inhibition [26]: Active; inhibition [27]: inactive; inhibition [28]: inactive
